≈ marks a conversion by molar mass, not a printed value. Calls of active or inactive are those of the source. The calls are words filed in the database; no cut-off is given here.
How the values were obtained:
HUVEC [1] = experiment: Antiinflammatory activity against TNF-alpha-induced ICAM1 protein expression in HUVEC at maximum tolerated dose pretreated for 2 hrs before TNFalpha challenge measured after 16 hrs by whole cell ELISA; type: functional, Homo sapiens
How it was run: (§1)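 Primary umbilical cord endothelial cells were pre-incubated 2 h with or without compound, then TNF-α (10 ng/mL) for 16 h (ICAM-1, VCAM-1) or 4 h (E-selectin). Whole-cell ELISA: glutaraldehyde fixation, milk block, primary antibody overnight at 4 °C, peroxidase secondary, OPD substrate, A490. IC50 read from %inhibition vs log concentration plots of three independent experiments. Single-level values were taken at the highest concentration giving >95% viability (MTT, 24 h).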

[2] = Cytotoxicity against HUVEC assessed as maximum tolerated dose for >95% cell viability after 24 hrs by MTT assay; type: cell-based; details: human, HUVEC cells; read-out: MTD
How it was run: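 Primary human umbilical vein endothelial cells (mild trypsinization), grown in M-199 with 15% heat-inactivated FCS, endothelial cell growth factor and heparin, 5% CO2. Cells attached overnight, then exposed to compounds or DMSO (0.25%) for 24 h; MTT (5 mg/mL in PBS) 4 h, formazan dissolved in DMSO, absorbance 570 nm. Also checked by trypan blue exclusion. Value is highest concentration giving >95% viability; ≥3 experiments in triplicate.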

HUVEC [3] = experiment: Antiinflammatory activity against TNF-alpha-induced neutrophil adhesion in HUVEC at 2.5 to 20 ug/ml pretreated for 2 hrs before TNFalpha challenge measured after 6 hrs by calorimetric analysis; type: functional, Homo sapiens
How it was run: (§2)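 A confluent endothelial monolayer was pretreated ±compound for 2 h, then given TNF-α (10 ng/mL) for 6 h. Neutrophils from healthy donor blood (dextran sedimentation, Ficoll-Hypaque, hypotonic RBC lysis; 6 × 10^4/well) were added for 1 h at 37 °C under static conditions. After washing, bound cells were detected with OPD/CTAB/aminotriazole substrate at A490. Mean ± SD of 3 independent experiments.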

HUVEC [4] = experiment: Antiinflammatory activity against TNF-alpha-induced neutrophil adhesion in HUVEC pretreated for 2 hrs before TNFalpha challenge measured after 6 hrs by calorimetric analysis; type: functional, cell-based; details: Homo sapiens; how it was run: as §2
HUVEC [5] = experiment: Antiinflammatory activity against TNF-alpha-induced ICAM1 protein expression in HUVEC at 20 ug/ml pretreated for 2 hrs before TNFalpha challenge measured after 16 hrs by flow cytometry; type: functional; details: Homo sapiens
How it was run: (§3)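 Endothelial cells were treated ±compound ([…]) for 2 h, then TNF-α (10 ng/mL). E-selectin was read at 4 h, ICAM-1 and VCAM-1 at 16 h. Cells were dislodged, stained with specific or control IgG antibody (30 min, 4 °C) and then FITC anti-mouse IgG. Autofluorescence was subtracted and mean fluorescence intensity taken from three independent experiments.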

HUVEC [6] = experiment: Antiinflammatory activity against LPS-induced E-selectin protein expression in HUVEC at 2.5 to 20 ug/ml pretreated for 2 hrs before LPS challenge measured after 4 hrs by whole cell ELISA; type: functional, cell-based; details: Homo sapiens
How it was run: (§4)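 Primary human umbilical cord endothelial cells (isolated by mild trypsinization, grown in M-199 with 15% heat-inactivated FCS, endothelial cell growth factor, heparin) pre-incubated 2 h with compound, then LPS ([…]) for 4 h (E-selectin) or 16 h (VCAM-1). Cells fixed with 1.0% glutaraldehyde, blocked with 3.0% milk, primary antibody overnight at 4 °C, peroxidase secondary, o-phenylenediamine substrate at pH 4.5, absorbance 490 nm.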

HUVEC [7] = experiment: Antiinflammatory activity against TNF-alpha-induced VCAM-1 protein expression in HUVEC pretreated for 2 hrs before TNFalpha challenge measured after 16 hrs by whole cell ELISA; type: functional, cell-based; details: Homo sapiens; how it was run: as §1
HUVEC [8] = experiment: Antiinflammatory activity against TNF-alpha-induced VCAM-1 protein expression in HUVEC at 20 ug/ml pretreated for 2 hrs before TNFalpha challenge measured after 16 hrs by flow cytometry; type: functional; details: Homo sapiens; how it was run: as §3
HUVEC [9] = experiment: Antiinflammatory activity against LPS-induced VCAM-1 protein expression in HUVEC pretreated for 2 hrs before LPS challenge measured after 16 hrs by whole cell ELISA; type: functional, cell-based; details: Homo sapiens; how it was run: as §4
HUVEC [10] = experiment: Antiinflammatory activity against TNF-alpha-induced ICAM1 protein expression in HUVEC pretreated for 2 hrs before TNFalpha challenge measured after 16 hrs by whole cell ELISA; type: functional, cell-based; details: Homo sapiens; how it was run: as §1
[11] = Antiinflammatory activity against TNF-alpha-induced VCAM-1 protein expression in HUVEC by ELISA
HUVEC [12] = experiment: Antiinflammatory activity against TNF-alpha-induced E-selectin protein expression in HUVEC at 2.5 to 20 ug/ml pretreated for 2 hrs before TNFalpha challenge measured after 4 hrs by whole cell ELISA; type: functional, cell-based; details: Homo sapiens; how it was run: as §1
HUVEC [13] = experiment: Antiinflammatory activity against TNF-alpha-induced E-selectin protein expression in HUVEC at 20 ug/ml pretreated for 2 hrs before TNFalpha challenge measured after 4 hrs by flow cytometry; type: functional; details: Homo sapiens; how it was run: as §3

| Structure (SMILES) | inhibition (INH) (HUVEC [1]) [%] | MNTC at 24 h [2] [µg/mL] | IC50 (HUVEC [10]) [µg/mL] | other results |
| --- | --- | --- | --- | --- |
| CCCCCCCCSC(=O)/C=C/c1cc(OC)ccc1OC | 30 | 50 |  |  |
| CCOC(=S)/C=C/c1cc(OC)c(OC)c(OC)c1 | 95 | 20 | 10 (≈ 35.4 µM) | inhibition (INH) (HUVEC [3]): >95%; inhibition (HUVEC [4]): Dose-dependent effect; inhibition at 20 µg/mL (HUVEC [5]): > 95%; inhibition (HUVEC [6]): Active; inhibition (HUVEC [7]): Dose-dependent effect; inhibition at 20 µg/mL (HUVEC [8]): > 95%; inhibition (HUVEC [9]): Active; inhibition (HUVEC [10]): Dose-dependent effect; IC50 [11]: 0.04 mM; inhibition (HUVEC [12]): Active; inhibition at 20 µg/mL (HUVEC [13]): > 95% |
| CCCCCCCCSC(=O)CCc1cc(OC)c(OC)c(OC)c1 | 40 | 80 |  |  |
| CCCOC(=S)/C=C/c1cc(OC)c(OC)c(OC)c1 | 80 | 30 | 17 (≈ 57.4 µM) |  |
| CCSC(=O)/C=C/c1cc(OC)ccc1OC | 70 | 50 | 35 (≈ 139 µM) |  |
| CCCCCCCCOC(=O)/C=C/c1ccccc1 [OCTYL CINNAMATE] | 35 | 70 |  |  |
| CCOC(=O)/C=C/c1ccccc1 [ETHYL CINNAMATE] | 85 | 130 | 95 (≈ 539 µM) |  |
| COc1ccc(OC)c(/C=C/C(=O)Oc2ccccc2)c1 | 30 | 60 |  |  |
| CCCCOC(=O)/C=C/c1ccccc1 [BUTYL CINNAMATE] | 55 | 140 | 125 (≈ 612 µM) |  |
| CCCCCCCCSC(=O)/C=C/c1cc(OC)c(OC)c(OC)c1 | 46 | 70 |  |  |
| CCCCCCCCSC(=O)/C=C/c1ccccc1 [OCTYL THIOCINNAMATE] | 45 | 60 |  |  |
| COc1cc(/C=C/C(=O)Sc2ccccc2)cc(OC)c1OC | 85 | 50 | 30 (≈ 90.8 µM) |  |
| CCOC(=S)/C=C/c1ccccc1 [ETHYL THIONOCINNAMATE] | 90 | 50 | 22 (≈ 114 µM) |  |
| CCCOC(=O)/C=C/c1ccccc1 [PROPYL CINNAMATE] | 70 | 140 | 100 (≈ 526 µM) |  |
| O=C(/C=C/c1ccccc1)Sc1ccccc1 [PHENYL THIOCINNAMATE] | 65 | 70 | 55 (≈ 229 µM) |  |
| Nc1ccc(O)c(C(=O)O)c1 [MESALAMINE] |  |  |  | IC50 [11]: 16 mM |
| CCOC(=O)/C=C/c1cc(OC)c(OC)c(OC)c1 | 90 | 50 | 25 (≈ 93.9 µM) |  |
| CCCOC(=S)/C=C/c1ccccc1 [PROPYL THIONOCINNAMATE] | 75 | 80 | 50 (≈ 242 µM) |  |
| CCCOC(=O)/C=C/c1cc(OC)ccc1OC | 55 | 120 | 110 (≈ 439 µM) |  |
| CCSC(=O)/C=C/c1cc(OC)c(OC)c(OC)c1 | 65 | 30 | 25 (≈ 88.5 µM) |  |
| COc1cc(CCC(=O)OC(C)C)cc(OC)c1OC | 40 | 65 |  |  |
| CCCSC(=O)/C=C/c1cc(OC)c(OC)c(OC)c1 | 50 | 70 | 70 (≈ 236 µM) |  |

| Structure (SMILES) | inhibition (INH) (HUVEC [1]) [%] | MNTC at 24 h [2] [µg/mL] | IC50 (HUVEC [10]) [µg/mL] | other results |
| --- | --- | --- | --- | --- |
| CCSC(=O)CCc1cc(OC)c(OC)c(OC)c1 | 50 | 60 | 60 (≈ 211 µM) |  |
| CCCOC(=S)/C=C/c1cc(OC)ccc1OC | 70 | 40 | 25 (≈ 93.9 µM) |  |
| COc1ccc(OC)c(/C=C/C(=O)OC(C)C)c1 | 35 | 120 |  |  |
| CC(=O)Oc1ccccc1C(=O)O [ASPIRIN] |  |  |  | IC50 [11]: 6 mM |
| COc1cc(/C=C/C(=O)Oc2ccccc2)cc(OC)c1OC | 40 | 45 |  |  |
| O=C(/C=C/c1ccccc1)OCc1ccccc1 [BENZYL CINNAMATE] | 50 | 70 | 70 (≈ 294 µM) |  |
| CCCSC(=O)/C=C/c1cc(OC)ccc1OC | 55 | 50 | 45 (≈ 169 µM) |  |
| COc1ccc(OC)c(/C=C/C(=O)SCc2ccccc2)c1 | 50 | 60 | 60 (≈ 191 µM) |  |
| CCCOC(=O)CCc1cc(OC)c(OC)c(OC)c1 | 62 | 120 | 110 (≈ 390 µM) |  |
| CCSC(=O)/C=C/c1ccccc1 [ETHYL THIOCINNAMATE] | 55 | 50 | 47 (≈ 244 µM) |  |
| CCCOC(=O)CCc1ccc(OC)c(OC)c1 | 55 | 100 | 90 (≈ 357 µM) |  |
| COc1cc(/C=C/C(=O)OC(C)C)cc(OC)c1OC | 80 | 65 | 45 (≈ 161 µM) |  |
| COc1ccc(CCC(=O)OC(C)C)cc1OC | 30 | 110 |  |  |
| CCOC(=O)CCc1cc(OC)c(OC)c(OC)c1 | 50 | 110 | 110 (≈ 410 µM) |  |
| CCCCOC(=S)/C=C/c1ccccc1 [BUTYL THIONOCINNAMATE] | 70 | 85 | 55 (≈ 250 µM) |  |
| O=C(/C=C/c1ccccc1)SCc1ccccc1 [BENZYL THIOCINNAMATE] | 40 | 60 |  |  |
| CC(C)OC(=S)/C=C/c1ccccc1 [ISOPROPYL THIONOCINNAMATE] | 80 | 35 | 20 (≈ 96.9 µM) |  |
| COc1cc(/C=C/C(=O)SCc2ccccc2)cc(OC)c1OC | 75 | 40 | 20 (≈ 58.1 µM) |  |
| CCOC(=S)/C=C/c1cc(OC)ccc1OC | 80 | 25 | 15 (≈ 59.4 µM) |  |
| COc1cc(CCC(=O)SCc2ccccc2)cc(OC)c1OC | 45 | 60 |  |  |
| CCCOC(=O)/C=C/c1cc(OC)c(OC)c(OC)c1 | 62 | 120 | 100 (≈ 357 µM) |  |
| COc1cccc(/C=C/C(=O)OC(C)C)c1O | 30 | 120 |  |  |
